Reference: PubChem BioAssay
Inconclusive results are not listed.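 The calls were made as follows, unless noted: active = viability increase at or above a cutoff of the median across tested compounds plus 3 SD (cut at about 8.5% in these data, passing the limit was not always enough); inconclusive = some gains above the cutoff, reason not given; inactive = the rest.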

Experiments:
[1] = OD615 S. cerevisiae growth inhibition, permissive medium, pilot counter-assay, permissive growth control for S. cerevisiae lifespan shortening project (AID 705;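 active = growth inhibition above 25% in both replicates, a cutoff set 3 SD above the mean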); conditions: OD615, 24 h, at 10 µM, stronger effect = higher value
Outline: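 System: Engineered DeaD yeast | Buffer or medium: SC raffinose/galactose permissive medium | Incubation: Cells pre-grown 4 h, then 24 h compound exposure, 30 °C humidified | Measured by: Absorbance (optical density) at 615 nm | Read-out: Reduction in yeast growth (OD615)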

[2] = Restrictive medium S. cerevisiae growth inhibition, OD615, pilot screen of yeast lifespan reduction project, restrictive growth control (AID 706;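 active = growth inhibition above a set limit, 3 SD over mean compound inhibition, in both replicates, cut at about 43% in these data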;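 also: modified DeaD lifespan yeast strain shifted to restrictive glucose medium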); conditions: OD615, 48 h, at 10 µM, stronger effect = higher value
Outline: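 Material: modified S. cerevisiae; Medium: glucose-based CSMM-D restrictive medium; Compound dosing: one concentration, 10 µM final, 0.25% DMSO; Incubation: 48 h compound exposure at 30 °C; Measured by: OD615.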

[3] = viability gain of MRP-1-high H69AR cells under doxorubicin, pilot screen, MRP-1 activator project, CellTiter-Glo, duplicate (AID 807); conditions: H69AR viability with doxorubicin, CellTiter-Glo luminescence; at 10 µM; stronger effect = higher value;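 also: compound pretreatment 18-22 h then 72 h combined with doxorubicin; 0% = doxorubicin alone and 100% = vehicle without doxorubicin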
[4] = growth suppression of beta-catenin knockout HCT116, pilot screen, human colon tumor cells (AID 823;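 active = cell viability at or below a set limit in both duplicate runs, the limit being the all-compound median minus 4 SD, cut at about 23% in these data, passing the limit was not always enough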;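 also: 0% = wells killed by 20 µM Hyamine and 100% = untreated DMSO cell wells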); conditions: CellTiter-Glo, 60 h, at 10 µM, stronger effect = lower value
[5] = growth suppression of PTEN-deleted HCT116, pilot screen, cell-based, HCT116 clonal line, CellTiter-Glo (AID 824;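 active = viability at or below 27.92% in each of two runs, the all-compound median minus 4 SD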;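 also: 0% = 20 µM Hyamine control and 100% = vehicle cell control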); conditions: 60 h, at 10 µM, stronger effect = lower value
[6] = inhibitors of the yeast RAM network, pilot screen, dse1pr::URA3 reporter, 5-FOA selection (AID 869;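 active = inhibition over a set limit, the all-compound mean plus 3 SD, in both replicate runs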;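 also: 0% = DMSO wells with no growth and 100% = 10 µM 1-NA-PP1 with full growth; RAM network block rescues cells from 5-FOA so hits raise OD615 growth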); conditions: S. cerevisiae dse1pr::URA3 5-FOA growth, OD615, 2 d; at 10 µM; stronger effect = higher value; strain carries analog-sensitive mutant Cbk1 kinase
[7] = RAM signaling pathway blockade in yeast – S. cerevisiae, Pdr1DBD-CYC8 efflux-inhibited sensitized strain, primary screen (AID 1298;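 active = RAM network inhibition above 8.4% in each of two replicates, 3 SD over the compound average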;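 also: 0% = DMSO untreated cells without growth and 100% = 10 µM 1-NA-PP1 full growth; higher means more yeast growth rescued from 5-FOA killing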); conditions: S. cerevisiae cbk1-as DSE1-URA3 strain, 5-FOA growth OD615, 2 d; at 50 µM; stronger effect = higher value

CC(=O)N1CCc2c(sc(NC(=O)c3ccc4c(c3)OCCO4)c2C#N)C1
inactive: growth inhibition [1] -0.37% | growth inhibition [2] -8.73% | viability increase [3] -6.36% | viability [4] 35% | viability [5] 35.4% | inhibition [6] 2.62% | RAM network inhibition [7] 4.02%

COc1ccc(C2CC(c3c(Cl)cccc3Cl)n3nc(N)nc3N2)cc1 (stereo unspecified)
inactive: growth inhibition [1] -6.17% | growth inhibition [2] 5.1% | viability increase [3] -1.64% | viability [4] 95.3% | viability [5] 88.1% | inhibition [6] 2.57% | RAM network inhibition [7] 6.67%

Cc1nn(C)c(C)c1S(=O)(=O)N(CC(=O)NCc1cccs1)c1ccc(C(C)C)cc1
inactive: growth inhibition [1] -16.9% | growth inhibition [2] -13.5% | viability increase [3] -3.06% | viability [4] 99% | viability [5] 87.5% | inhibition [6] 2.2% | RAM network inhibition [7] 8.44%

COC(=O)c1ccc2c(=O)n3c(nc2c1)SCC(c1ccccc1)=N3
inactive: growth inhibition [1] 2.69% | growth inhibition [2] -0.25% | viability increase [3] -1.81% | viability [4] 95.1% | viability [5] 94.8% | inhibition [6] 2.39% | RAM network inhibition [7] 10.7%

CCOc1ccccc1Nc1cc(C)nc2nc(C)nn12
inactive: growth inhibition [1] -11.9% | growth inhibition [2] -9.62% | viability increase [3] -2.37% | viability [4] 104% | viability [5] 97.2% | inhibition [6] 1.67% | RAM network inhibition [7] -1.47%

O=C(CCSCCC(=O)NCc1cccs1)NCc1cccs1
inactive: growth inhibition [1] -5.92% | growth inhibition [2] 3.44% | viability increase [3] -1.73% | viability [4] 94.5% | viability [5] 96.3% | inhibition [6] 3.47% | RAM network inhibition [7] 2.86%

COc1cccc(-c2nc(C(N)=O)c3[nH]c(=O)n(-c4cccc(Cl)c4)c3n2)c1OC
inactive: growth inhibition [1] -21.4% | growth inhibition [2] -28.5% | viability increase [3] -4.45% | viability [4] 75.5% | viability [5] 72.5% | inhibition [6] 4.14% | RAM network inhibition [7] 3.65%

COc1cc(OC)cc(OCC(O)Cn2cnc3cc(C)c(C)cc32)c1 (stereo unspecified)
inactive: growth inhibition [1] -4.53% | growth inhibition [2] -8.79% | viability increase [3] -5.24% | viability [4] 80.2% | viability [5] 80.3% | inhibition [6] 1.33% | RAM network inhibition [7] -0.82%

O=C(CC(c1ccccc1)c1ccccc1O)NCCN1CCOCC1 (stereo unspecified)
inactive: growth inhibition [1] 0.155% | growth inhibition [2] -2.5% | viability increase [3] -2.74% | viability [4] 102% | viability [5] 95.6% | inhibition [6] 3.25% | RAM network inhibition [7] 2.36%

Cc1nc(SC(C)C)[nH]c(=O)c1Cc1ccccc1
inactive: growth inhibition [1] -14.9% | growth inhibition [2] -4.47% | viability increase [3] -0.89% | viability [4] 98.4% | viability [5] 91.8% | inhibition [6] 1.1% | RAM network inhibition [7] 3.52%

Cc1ccc(-c2nc(CS(=O)CC(=O)NCCN3CCCC3)c(C)o2)cc1 (stereo unspecified)
inactive: growth inhibition [1] -8.03% | growth inhibition [2] -5.56% | viability increase [3] -2.7% | viability [4] 86.4% | viability [5] 99.3% | inhibition [6] 0.18% | RAM network inhibition [7] 0.43%

OC(CN1C2=NCCCN2c2ccccc21)c1ccc(Cl)cc1 (stereo unspecified)
inactive: growth inhibition [1] -8.91% | growth inhibition [2] 2.81% | viability increase [3] -4.02% | viability [4] 73.8% | viability [5] 76.1% | inhibition [6] 1.26% | RAM network inhibition [7] 3.02%

COCCCNC(=O)c1c(F)c(F)c(F)c(F)c1F
inactive: growth inhibition [1] -11.2% | growth inhibition [2] -2.95% | viability increase [3] -1.94% | viability [4] 95.7% | viability [5] 92.9% | inhibition [6] 0.09% | RAM network inhibition [7] -0.98%

O=C(Nc1cccc(OC(F)(F)F)c1)c1ccc(Br)o1
inactive: growth inhibition [1] -1.13% | growth inhibition [2] 9.08% | viability increase [3] 1.31% | viability [4] 81.6% | viability [5] 75.1% | inhibition [6] 2.96% | RAM network inhibition [7] 0.92%

CCN(CC)S(=O)(=O)c1ccc(C(=O)OCCN2C(=O)CCC2=O)cc1
inactive: growth inhibition [1] -4.98% | growth inhibition [2] 10.3% | viability increase [3] 0.48% | viability [4] 102% | viability [5] 101% | inhibition [6] 0.755% | RAM network inhibition [7] 4.16%

O=C(c1ccc(CNc2c(N3CCOCC3)c(=O)c2=O)cc1)N1CC=C(c2ccccc2)CC1
inactive: growth inhibition [1] -1.62% | growth inhibition [2] -7.31% | viability increase [3] -0.15% | viability [4] 95.3% | viability [5] 94.8% | inhibition [6] 2.02% | RAM network inhibition [7] 6.56%

Cn1c(Cn2c(=O)sc3ccccc32)nnc1SCC(=O)NCc1ccccc1
inactive: growth inhibition [1] -10.1% | growth inhibition [2] -7.48% | viability increase [3] -0.73% | viability [4] 99% | viability [5] 102% | inhibition [6] 3.87% | RAM network inhibition [7] 4.44%

CCOc1cc(C(=O)Nc2nnc(C)s2)cc(OCC)c1OCC
inactive: growth inhibition [1] -0.31% | growth inhibition [2] 0.555% | viability increase [3] -4.22% | viability [4] 108% | viability [5] 97.7% | inhibition [6] 0.43% | RAM network inhibition [7] 0.63%

CC(C)C(=O)N1CCN(c2ccccc2N)CC1
inactive: growth inhibition [1] -9.49% | growth inhibition [2] -20.2% | viability increase [3] -1.42% | viability [4] 102% | viability [5] 95.8% | inhibition [6] 1.55% | RAM network inhibition [7] 1.34%

COc1ccc(C2SCC(C(=O)O)N2C(C)=O)cc1OC (stereo unspecified)
inactive: growth inhibition [1] 0.095% | growth inhibition [2] 1.78% | viability increase [3] 0.1% | viability [4] 96.5% | viability [5] 102% | inhibition [6] 1.33% | RAM network inhibition [7] 7.78%

CCCC(=O)Nc1nc(-c2ccc3c(c2)OCCO3)cs1
inactive: growth inhibition [1] -12% | growth inhibition [2] -6.14% | viability increase [3] 2.44% | viability [4] 77.9% | viability [5] 83.3% | inhibition [6] 1.37% | RAM network inhibition [7] 0.85%

COC(=O)C1CCN(C(=O)c2ccc(Cl)c(S(=O)(=O)NCc3cccnc3)c2)CC1
inactive: growth inhibition [1] -4.88% | growth inhibition [2] -18.5% | viability increase [3] 0.87% | viability [4] 101% | viability [5] 102% | inhibition [6] 1.32% | RAM network inhibition [7] 2.3%

CCn1ncc(C2=NOC(C(=O)Nc3c(C)nn(Cc4ccc(F)cc4)c3C)C2)c1C (stereo unspecified)
inactive: growth inhibition [1] -7.87% | growth inhibition [2] -11.5% | viability increase [3] 0.42% | viability [4] 93.5% | viability [5] 88.7% | inhibition [6] 1.59% | RAM network inhibition [7] 1.41%

COc1ccc(OC)c(NC2c3ccccc3C(=O)N2Cc2ccc3c(c2)OCO3)c1 (stereo unspecified)
inactive: growth inhibition [1] -0.33% | growth inhibition [2] -3.93% | viability increase [3] -0.47% | viability [4] 98% | viability [5] 90% | inhibition [6] 0.2% | RAM network inhibition [7] 5.4%

CCOC(=O)CNC(=O)CSc1nnc(Cn2c(=O)sc3ccccc32)n1C
inactive: growth inhibition [1] -6.96% | growth inhibition [2] 6.85% | viability increase [3] -1.45% | viability [4] 108% | viability [5] 98% | inhibition [6] 0.83% | RAM network inhibition [7] 3.34%

Cc1cc(C)c2c(=O)[nH]n(C3CCOC(C)(C)C3)c2n1 (stereo unspecified)
inactive: growth inhibition [1] -4.97% | growth inhibition [2] -0.145% | viability increase [3] -0.16% | viability [4] 107% | viability [5] 99.8% | inhibition [6] -0.37% | RAM network inhibition [7] 1.49%

COc1ccc(C(=O)N2CCN(c3ccc(C)c(C)c3)CC2)cc1OC
inactive: growth inhibition [1] -6.27% | growth inhibition [2] -4.04% | viability increase [3] -0.89% | viability [4] 99.5% | viability [5] 92% | inhibition [6] 0.21% | RAM network inhibition [7] 2.55%

COc1cccc(N(CC(=O)NCc2cccnc2)S(C)(=O)=O)c1
inactive: growth inhibition [1] -11.3% | growth inhibition [2] -4.04% | viability increase [3] -1.47% | viability [4] 95.1% | viability [5] 94.6% | inhibition [6] 0.625% | RAM network inhibition [7] 3.01%

CCN1C(=O)N(CC)C(O)(c2ccccc2)C1(O)c1ccccc1 (stereo unspecified)
inactive: growth inhibition [1] -12.7% | growth inhibition [2] -8.41% | viability increase [3] -2.16% | viability [4] 97.1% | viability [5] 94.8% | inhibition [6] 2.12% | RAM network inhibition [7] 6.55%

Cc1ccc(C2/C(=C(/O)c3ccc(Cl)cc3)C(=O)C(=O)N2CC2CCCO2)o1 (stereo unspecified)
inactive: growth inhibition [1] -7.4% | growth inhibition [2] 12.5% | viability increase [3] -3.2% | viability [4] 95.1% | viability [5] 96.4% | inhibition [6] 0.77% | RAM network inhibition [7] -0.36%

CCOC(=O)c1csc(NC(=O)C(C)(C)C)n1
inactive: growth inhibition [1] -6.04% | growth inhibition [2] -0.045% | viability increase [3] 2.71% | viability [4] 105% | viability [5] 98.8% | inhibition [6] 0.48% | RAM network inhibition [7] -1.57%

COc1ccc(S(=O)(=O)Nc2ccc3oc(C)c(C(=O)O)c3c2)cc1
inactive: growth inhibition [1] 3.11% | growth inhibition [2] -3.25% | viability increase [3] -2.36% | viability [4] 95.5% | viability [5] 91.2% | inhibition [6] 1.54% | RAM network inhibition [7] 3.39%

COc1ccc(C(=O)c2coc3ccc(O)c(CN4CCOCC4)c23)cc1
inactive: growth inhibition [1] -5.46% | growth inhibition [2] -12% | viability increase [3] -4.42% | viability [4] 77.2% | viability [5] 80.3% | inhibition [6] 1.79% | RAM network inhibition [7] -1.13%
